Assay [1] deals with T1, NTMT1 (Homo sapiens, UniProt Q9BV86).
T1 sequence (Q9BV86 1-223): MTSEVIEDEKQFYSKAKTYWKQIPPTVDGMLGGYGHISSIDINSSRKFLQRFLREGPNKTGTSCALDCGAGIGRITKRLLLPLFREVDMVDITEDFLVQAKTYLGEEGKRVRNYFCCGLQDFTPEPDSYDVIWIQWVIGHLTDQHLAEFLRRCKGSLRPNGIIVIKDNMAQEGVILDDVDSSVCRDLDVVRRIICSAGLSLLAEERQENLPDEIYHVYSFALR
To be noted: read-out: Ki, app; previously developed NTMT1 bisubstrate inhibitors; cited from earlier work.

In assay [2] the target is T2, HemK2/KMT9-Trm112 complex (Homo sapiens, UniProt Q9Y5N5).
T2 sequence (Q9Y5N5 1-214): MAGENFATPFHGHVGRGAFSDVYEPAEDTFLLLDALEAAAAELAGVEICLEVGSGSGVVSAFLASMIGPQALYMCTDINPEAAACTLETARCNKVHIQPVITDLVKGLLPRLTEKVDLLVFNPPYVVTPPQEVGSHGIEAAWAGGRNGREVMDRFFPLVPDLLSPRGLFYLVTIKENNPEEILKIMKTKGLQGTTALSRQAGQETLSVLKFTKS
T2 sequence (Q9UI30 1-125 partner): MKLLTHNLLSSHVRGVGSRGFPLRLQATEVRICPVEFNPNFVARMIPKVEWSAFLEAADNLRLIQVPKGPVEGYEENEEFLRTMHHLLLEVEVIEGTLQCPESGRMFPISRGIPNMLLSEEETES
Nature of the assay: HemK2-Trm112 methylation inhibition assay. The note with it: read-out: inhibition of activity. The format is biochemical.

For assay [3], the target named is protein N-terminal methyltransferase 1 (NTMT1), purified recombinant (human) (UniProt Q9BV86). Put plainly: SAHH-coupled fluorescence enzyme inhibition assay.
The target of assay [4] is T1, NTMT1. Nature of the assay: Pull-down from HeLa cell lysates with immobilized probe, anti-NTMT1 Western blot. The format is binding. To be noted: 700 mM NaCl wash. The procedure, abridged: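 Lysate was incubated overnight with probe-loaded streptavidin resin, optionally with competitor (10 mM stock) added first; resin alone served as control. Washes used IP buffer, then 700 mM NaCl. Boiled-bead eluates were run on SDS-PAGE and blotted with anti-NTMT1 (1:1000, 4°C overnight) and HRP secondary, with ECL detection.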
Background: A western blot detects proteins with antibodies after separation by electrophoresis.

Assay [5] addresses T1, NTMT1. Format: binding. To be noted: probe immobilized on streptavidin beads. The procedure, abridged: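 Biotinylated probe (100 µM) was loaded overnight onto streptavidin resin in 20 mM Tris, 50 mM KCl, pH 7.5. Purified NTMT1 was bound for 4 h in the same buffer plus 1 mM DTT, then washed until no protein was detected. Elution was stepwise with 500 mM, 1 M, 2 M and 4 M NaCl, moving to the next step once eluate protein approached 0 mg/mL.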

NAH = SAM mimic in which the sulfonium ion is replaced by a nitrogen atom; C3 = 3-carbon linker to the N-terminal alpha-amine

Take `CC[C@H](C)[C@H](NC(=O)[C@H](CCCNC(=N)N)NC(=O)[C@H](CCCCN)NC(=O)[C@@H]1CCCN1C(=O)CNCCCCN(CC[C@H](N)C(=O)O)C[C@H]1O[C@@H](n2cnc3c(N)ncnc32)[C@H](O)[C@@H]1O)C(=O)N[C@@H](C)C(N)=O` [NAH-C4-GPKRIA]: the Ki on NTMT1 [1] is 0.13 ± 0.04 nM.

For orientation: inhibition means the drop in the measured response relative to a control, in per cent. For `Nc1ncnc2c1ncn2[C@@H]1O[C@H](C[C@@H](N)CC[C@H](N)C(=O)O)[C@@H](O)[C@H]1O` [sinefungin], the inhibition at 100 µM in assay [2] was around 50%.

Take NAH-C3-GPK (compound 3) (peptide): in assay [3], the Ki is 41 nM.

Regarding NAH-C3-GPKK-biotin [Probe 6], on NTMT1 [4], the “enrichment of NTMT1 from HeLa cell lysates” value is “enriched”. Besides, the “salt concentration at which NTMT1 was eluted off the probe” value at NTMT1 [5] worked out at 4 M NaCl.

With NAH-C3-PPKRIA ({NAH-C3}-PPKRIA-NH2), the Ki with NTMT1 [1] was 39 ± 10 nM.

Regarding NAH-C4-GPK (compound 4) (peptide), in assay [3], the Ki amounted to 44 nM.

The record behind these values is article PMC8286339 (ACS chemical biology, 2021).
